Measurements from article PMC8286641 (European Journal of Drug Metabolism and Pharmacokinetics, 2021).

Columns and labels:
[1] = target: T1, ENT1 (Homo sapiens, UniProt Q99808); experiment: Inhibition of ENT1-mediated [3H]-uridine uptake in HAP1 ENT2-KO cells; type: cell-based; conditions: 10 µM TKI; for % inhibition of ENT1 activity (mean ± SD): HAP1-ENT2 KO cells, [3H]-uridine uptake 5 min at 37 °C; for ENT1 inhibitor class / Effect on ENT1 activity (in words): HAP1 ENT2-KO cells
T1 sequence (Q99808 1-456): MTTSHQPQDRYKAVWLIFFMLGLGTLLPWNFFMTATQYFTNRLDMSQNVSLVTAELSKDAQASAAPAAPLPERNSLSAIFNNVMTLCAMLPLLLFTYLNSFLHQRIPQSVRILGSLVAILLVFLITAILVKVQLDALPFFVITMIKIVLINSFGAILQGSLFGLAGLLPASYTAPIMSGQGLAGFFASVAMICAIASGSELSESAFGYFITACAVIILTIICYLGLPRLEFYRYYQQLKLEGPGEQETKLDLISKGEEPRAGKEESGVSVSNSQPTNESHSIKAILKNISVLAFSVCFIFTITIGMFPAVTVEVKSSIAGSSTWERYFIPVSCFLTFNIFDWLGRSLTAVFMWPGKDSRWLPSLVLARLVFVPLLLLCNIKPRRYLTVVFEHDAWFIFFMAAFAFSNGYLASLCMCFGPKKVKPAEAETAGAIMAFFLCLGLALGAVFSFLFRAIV

[2] = target: T1, ENT1; experiment: Prediction of in vivo ENT1 inhibition; conditions: predicted if Imax,u/IC50 ≥ 0.1
In short: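 Unbound peak plasma level (Imax,u) was obtained from literature Cmax and unbound fraction and divided by in vitro ENT1 IC50. Inhibition was predicted when the ratio was ≥ 0.1, following FDA drug-interaction guidance.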

[3] = Maximum plasma concentration of TKIs; type: in vivo; conditions: from Cmax and fu
[4] = plasma; ref 43-47 (Reference column, one per TKI); cited from earlier work
[5] = target: T2, ENT2 (Homo sapiens, UniProt Q14542); experiment: Prediction of in vivo ENT2 inhibition; conditions: Imax,u/IC50 greater than 0.1
T2 sequence (Q14542 1-456): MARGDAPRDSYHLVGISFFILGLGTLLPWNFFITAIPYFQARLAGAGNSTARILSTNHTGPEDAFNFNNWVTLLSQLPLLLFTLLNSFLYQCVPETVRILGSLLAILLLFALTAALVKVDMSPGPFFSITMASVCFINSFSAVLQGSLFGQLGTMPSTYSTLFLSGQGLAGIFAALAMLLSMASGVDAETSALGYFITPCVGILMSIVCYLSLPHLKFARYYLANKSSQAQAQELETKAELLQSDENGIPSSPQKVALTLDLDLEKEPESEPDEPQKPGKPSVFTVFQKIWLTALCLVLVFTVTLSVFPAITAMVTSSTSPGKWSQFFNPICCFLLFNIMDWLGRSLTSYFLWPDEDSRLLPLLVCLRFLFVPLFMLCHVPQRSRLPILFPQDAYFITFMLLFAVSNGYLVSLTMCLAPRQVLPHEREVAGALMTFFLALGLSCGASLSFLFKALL
In short: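 Imax,u from literature Cmax and unbound fraction was divided by ENT2 IC50, using the FDA guidance threshold of 0.1. […] Uptake was counted by scintillation, normalised to protein, and fitted to a four-parameter logistic curve; three independent assays.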

[6] = test system: ENT1/ENT2; experiment: Lorlatinib accumulation assay in HAP1 wild-type, ENT1-KO and ENT2-KO cells; type: cell-based, human; conditions: 10 µM lorlatinib, ENT1-KO, ENT2-KO cells
In short: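 HAP1 wild-type, ENT1-KO and ENT2-KO cells were grown in Iscove's modified Dulbecco's medium with 10% fetal calf serum and penicillin/streptomycin. Cells were exposed to 10 µM test compound for 5 min at 37 °C, without or with 0.1 µM (ENT1) or 100 µM (ENT1/ENT2) NBMPR. They were then washed twice in ice-cold PBS and lysed in distilled water. Lysates underwent acetonitrile extraction, and compound was quantified by LC–MS/MS (C18 column, ESI+).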

Row | % inhibition of ENT1 activity (mean ± SD) [1] [%] | SMILES | ENT1 inhibitor class [1] | further results
1 | 25.0 ± 7.9 | CCN1CCN(Cc2ccc(Nc3ncc(F)c(-c4cc(F)c5nc(C)n(C(C)C)c5c4)n3)nc2)CC1 [Abemaciclib, abemaciclib] | weak (decreased ENT1 activity by less than 35% and can thus be considered as weak ENT1 inhibitors) | 
2 | 42.6 ± 10.4 | CC#CC(=O)N1CCC[C@H]1c1nc(-c2ccc(C(=O)Nc3ccccn3)cc2)c2c(N)nccn12 [Acalabrutinib, acalabrutinib] | moderate (inhibit ENT1 activity by more than 35% but less than 60%) | 
3 | 54.5 ± 2.4 | CN(C)C/C=C/C(=O)Nc1cc2c(Nc3ccc(F)c(Cl)c3)ncnc2cc1O[C@H]1CCOC1 [Afatinib, afatinib] | moderate (inhibit ENT1 activity by more than 35% but less than 60%) | 
4 | 54.0 ± 4.9 | CCc1cc2c(cc1N1CCC(N3CCOCC3)CC1)C(C)(C)c1[nH]c3cc(C#N)ccc3c1C2=O [Alectinib, alectinib] | moderate (inhibit ENT1 activity by more than 35% but less than 60%) | 
5 | 52.5 ± 11.1 | COc1cc(N2CCC(N3CCN(C)CC3)CC2)ccc1Nc1ncc(Cl)c(Nc2ccccc2P(C)(C)=O)n1 [Brigatinib, brigatinib] | moderate (inhibit ENT1 activity by more than 35% but less than 60%) | 
6 | 48.8 ± 2.5 | COc1cc2nccc(Oc3ccc(NC(=O)C4(C(=O)Nc5ccc(F)cc5)CC4)cc3)c2cc1OC [Cabozantinib, cabozantinib] | moderate (inhibit ENT1 activity by more than 35% but less than 60%) | 
7 | 26.3 ± 1.7 | Cc1cc(Nc2ncc(Cl)c(Nc3ccccc3S(=O)(=O)C(C)C)n2)c(OC(C)C)cc1C1CCNCC1 [Ceritinib, ceritinib] | weak (decreased ENT1 activity by less than 35% and can thus be considered as weak ENT1 inhibitors) | Effect on ENT1 activity (in words) [1]: only modestly decrease ENT1 activity
8 | 34.7 ± 2.7 | C[C@@H](Oc1cc(-c2cnn(C3CCNCC3)c2)cnc1N)c1c(Cl)ccc(F)c1Cl [Crizotinib, crizotinib] | weak (decreased ENT1 activity by less than 35% and can thus be considered as weak ENT1 inhibitors) | Effect on ENT1 activity (in words) [1]: only modestly decrease ENT1 activity
9 | 43.9 ± 2.3 | COc1cc2ncnc(Nc3ccc(F)c(Cl)c3)c2cc1NC(=O)/C=C/CN1CCCCC1 [Dacomitinib, dacomitinib] | moderate (inhibit ENT1 activity by more than 35% but less than 60%) | 
10 | 22.9 ± 5.2 | CN1CCN(c2ccc(C(=O)Nc3n[nH]c4ccc(Cc5cc(F)cc(F)c5)cc34)c(NC3CCOCC3)c2)CC1 [Entrectinib, entrectinib] |  | 
11 | 72.7 ± 1.1 | C=CC(=O)N1CCC[C@@H](n2nc(-c3ccc(Oc4ccccc4)cc3)c3c(N)ncnc32)C1 [Ibrutinib, ibrutinib] | potent (inhibit ENT1 by more than 60%) | Predicted in vivo inhibition [2]: No; Imax,u (maximum unbound plasma concentration) [3]: 9.56 nM
12 | 21.9 ± 13.3 | N#CCC1(n2cc(-c3ncnc4[nH]ccc34)cn2)CN(C2CCN(C(=O)c3ccnc(C(F)(F)F)c3F)CC2)C1 [Itacitinib, itacitinib] | weak (decreased ENT1 activity by less than 35% and can thus be considered as weak ENT1 inhibitors) | 
13 | 63.1 ± 5.9 | COc1cc2nccc(Oc3ccc(NC(=O)NC4CC4)c(Cl)c3)c2cc1C(N)=O [Lenvatinib, lenvatinib] | potent (inhibit ENT1 by more than 60%) | Predicted in vivo inhibition [2]: No; fu (unbound fraction) [4]: 0.016
14 | 86.6 ± 6.4 | C[C@H]1Oc2cc(cnc2N)-c2c(nn(C)c2C#N)CN(C)C(=O)c2ccc(F)cc21 [Lorlatinib, (10R)-7-amino-12-fluoro-2,10,16-trimethyl-15-oxo-10,15,16,17-tetrahydro-2H-8,4-(metheno)pyrazolo[4,3-h][2,5,11]-benzoxadiazacyclotetradecine-3-carbonitrile] | potent (inhibit ENT1 by more than 60%) | Predicted in vivo inhibition (in words) [5]: should also be clinically relevant; Predicted in vivo inhibition [2]: Yes; Cellular accumulation of lorlatinib ([6]; 5 min at 37 °C, without or with 0.1 or 100 µM NBMPR): similarly accumulate in HAP1 wild-type, ENT1-KO, and ENT2-KO cells; Substrate for ENT1/ENT2 ([6]; ± NBMPR): not a substrate for either ENT1 or ENT2; Imax,u (maximum unbound plasma concentration) [3]: 485 nM
15 | 61.0 ± 8.5 | CCOc1cc2ncc(C#N)c(Nc3ccc(OCc4ccccn4)c(Cl)c3)c2cc1NC(=O)/C=C/CN(C)C [Neratinib, neratinib] | potent (inhibit ENT1 by more than 60%) | Predicted in vivo inhibition [2]: No; fu (unbound fraction) [4]: 0.01; Imax,u (maximum unbound plasma concentration) [3]: 1.46 nM
16 | 46.9 ± 9.6 | COC(=O)c1ccc2c(c1)NC(=O)/C2=C(\Nc1ccc(N(C)C(=O)CN2CCN(C)CC2)cc1)c1ccccc1 [Nintedanib, nintedanib] |  | 
17 | 32.3 ± 11.3 | C=CC(=O)Nc1cc(Nc2nccc(-c3cn(C)c4ccccc34)n2)c(OC)cc1N(C)CCN(C)C [Osimertinib, osimertinib] | weak (decreased ENT1 activity by less than 35% and can thus be considered as weak ENT1 inhibitors) | 
18 | 61.6 ± 8.1 | C1=C/COCc2cc(ccc2OCCN2CCCC2)Nc2nccc(n2)-c2cccc(c2)COC/1 [Pacritinib, 11-(2-pyrrolidin-1-yl-ethoxy)-14,19-dioxa-5,7,26-triaza-tetracyclo[19.3.1.1(2,6).1(8,12)]heptacosa-1(25),2(26),3,5,8,10,12(27),16,21,23-decaene] | potent (inhibit ENT1 by more than 60%) | Predicted in vivo inhibition [2]: No; fu (unbound fraction) [4]: 0.011; Imax,u (maximum unbound plasma concentration) [3]: 247.5 nM
19 | 21.4 ± 2.7 | CNC(=O)c1cc(Oc2ccc(NC(=O)Nc3ccc(Cl)c(C(F)(F)F)c3)c(F)c2)ccn1 [Regorafenib, regorafenib] |  | 
20 | 17.8 ± 10.2 | CN(C)C(=O)c1cc2cnc(Nc3ccc(N4CCNCC4)cn3)nc2n1C1CCCC1 [Ribociclib, ribociclib] |  | Effect on ENT1 activity (in words) [1]: failed to significantly alter ENT1 activity
21 | 4.8 ± 8.3 | C[C@@H]1CCN(C(=O)CC#N)C[C@@H]1N(C)c1ncnc2[nH]ccc12 [Tofacitinib, tofacitinib] |  | Effect on ENT1 activity (in words) [1]: failed to significantly alter ENT1 activity
22 | 27.3 ± 10.9 | CCCS(=O)(=O)Nc1ccc(F)c(C(=O)c2c[nH]c3ncc(-c4ccc(Cl)cc4)cc23)c1F [Vemurafenib, vemurafenib] | weak (decreased ENT1 activity by less than 35% and can thus be considered as weak ENT1 inhibitors) | 
